According to ChEMBL document CHEMBL1157421, “Tenacigenin B derivatives reverse P-glycoprotein-mediated multidrug resistance inHepG2/Dox cells” (J Nat Prod, 2008):

Tests used:
[1] = Growth inhibition of multidrug resistant human HepG2/Dox cells after 72 hrs by SRB assay; type: functional, cell-based
How it was run: (§1)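 SRB growth assay giving IC50 values from at least three repeat experiments, reported as mean ± SD. HepG2/Dox is a doxorubicin-selected Pgp-overexpressing subline kept in 1.2 µM doxorubicin and grown drug-free for at least 7 days before use. Both lines grown in RPMI 1640 with 10% FBS at 37 °C, 5% CO2.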

HepG2 [2] = experiment: Growth inhibition of human HepG2 cells after 72 hrs by SRB assay; type: functional, cell-based; conditions: HepG2, 72 h; how it was run: as §1
HepG2/Dox [3] = experiment: Reversal of P-glycoprotein-mediated multidrug resistance in human HepG2/Dox cells assessed as increase in sensitivity at 19.6 uM in presence of vinblastine; type: cell-based
How it was run: (§2)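 Resistance reversal by SRB assay. IC50s of doxorubicin, vinblastine, puromycin or paclitaxel were measured with or without modulator, with modulator alone as negative control and verapamil as positive control. Fold sensitization is the ratio of drug IC50 without modulator to drug IC50 with it. HepG2/Dox cells were kept drug-free for at least 7 days before use. Assays were run at least three times (mean ± SD).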

HepG2 [4] = experiment: Reversal of P-glycoprotein-mediated drug resistance in human HepG2 cells assessed as increase in sensitivity at 39.2 uM in presence of paclitaxel; type: cell-based; how it was run: as §2
HepG2 [5] = experiment: Reversal of P-glycoprotein-mediated drug resistance in human HepG2 cells assessed as increase in sensitivity at 39.2 uM in presence of doxorubicin; type: cell-based; how it was run: as §2
HepG2/Dox [6] = experiment: Reversal of P-glycoprotein-mediated multidrug resistance in human HepG2/Dox cells assessed as increase in sensitivity at 19.6 uM in presence of puromycin; type: cell-based; how it was run: as §2
HepG2/Dox [7] = experiment: Reversal of P-glycoprotein-mediated multidrug resistance in human HepG2/Dox cells assessed as increase in sensitivity at 39.2 uM in presence of vinblastine; type: cell-based; how it was run: as §2
HepG2 [8] = experiment: Reversal of P-glycoprotein-mediated drug resistance in human HepG2 cells assessed as increase in sensitivity at 39.2 uM in presence of puromycin; type: cell-based; how it was run: as §2
HepG2/Dox [9] = experiment: Reversal of P-glycoprotein-mediated multidrug resistance in human HepG2/Dox cells assessed as increase in sensitivity at 19.6 uM in presence of doxorubicin; type: cell-based; how it was run: as §2
[10] = Growth inhibition of multidrug resistant human HepG2/Dox cells at 80 uM; type: functional
How it was run: (§3)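 SRB growth assay. HepG2 and HepG2/Dox cells were grown in RPMI 1640 with 10% FBS at 37 °C and 5% CO2; resistant cells were kept drug-free for at least 7 days before use. IC50 was taken from the SRB assay, with at least three repeats, reported as mean ± SD.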

HepG2 [11] = experiment: Growth inhibition of doxorubicin-sensitive human HepG2 cells at 80 uM; type: functional; how it was run: as §3
HepG2/Dox [12] = experiment: Reversal of P-glycoprotein-mediated multidrug resistance in human HepG2/Dox cells assessed as increase in sensitivity at 39.2 uM in presence of paclitaxel; type: cell-based; how it was run: as §2
HepG2/Dox [13] = experiment: Reversal of P-glycoprotein-mediated multidrug resistance in human HepG2/Dox cells assessed as increase in sensitivity at 39.2 uM in presence of puromycin; type: cell-based; how it was run: as §2
HepG2/Dox [14] = experiment: Reversal of P-glycoprotein-mediated multidrug resistance in human HepG2/Dox cells assessed as increase in sensitivity at 19.6 uM in presence of paclitaxel; type: cell-based; how it was run: as §2
HepG2 [15] = experiment: Reversal of P-glycoprotein-mediated drug resistance in human HepG2 cells assessed as increase in sensitivity at 39.2 uM in presence of vinblastine; type: cell-based; how it was run: as §2
HepG2/Dox [16] = experiment: Reversal of P-glycoprotein-mediated multidrug resistance in human HepG2/Dox cells assessed as increase in sensitivity at 39.2 uM in presence of doxorubicin; type: cell-based; how it was run: as §2
[17] = Cell cycle arrest in multidrug resistant human HepG2/Dox cells assessed as accumulation in subG1 phase at 10 uM; type: functional, cell-based
How it was run: (§4)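 Flow-cytometric cell-cycle profiling. About 2 × 10^5 cells were seeded per dish and left overnight, then exposed to medium with or without drug for 48 h. Cells were fixed in 70% EtOH at -20 °C overnight and treated with RNase A (100 µg/mL, 37 °C, 30 min). They were then stained with propidium iodide (40 µg/mL final) at room temperature for 5-10 min and read on a FACSCalibur.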

[18] = Cell cycle arrest in multidrug resistant human HepG2/Dox cells assessed as accumulation in G0/G1 phase at 1 uM; type: functional, cell-based; how it was run: as §4
[19] = Cell cycle arrest in multidrug resistant human HepG2/Dox cells assessed as accumulation in subG1 phase at 50 uM; type: functional, cell-based; how it was run: as §4
[20] = Cell cycle arrest in multidrug resistant human HepG2/Dox cells assessed as accumulation in G0/G1 phase at 10 uM; type: functional, cell-based; how it was run: as §4
[21] = Cell cycle arrest in multidrug resistant human HepG2/Dox cells assessed as accumulation in G2/M phase at 1 uM; type: functional, cell-based; how it was run: as §4
[22] = Cell cycle arrest in multidrug resistant human HepG2/Dox cells assessed as accumulation in G2/M phase at 50 uM; type: functional, cell-based; how it was run: as §4
HepG2 [23] = experiment: Cell cycle arrest in human HepG2 cells assessed as accumulation in G2/M phase at 0.2 uM; type: functional
How it was run: (§5)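 Cells seeded at about 2 × 10^5 per dish and left overnight, then exposed to drug for 48 h. Collected, washed in PBS, fixed in 70% EtOH at -20 °C overnight, treated with RNase A (100 µg/mL) at 37 °C for 30 min, stained with propidium iodide (40 µg/mL final) at room temperature, and phase distribution read by flow cytometry.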

[24] = Cell cycle arrest in multidrug resistant human HepG2/Dox cells assessed as accumulation in S phase at 50 uM; type: functional, cell-based; how it was run: as §4
[25] = Cell cycle arrest in multidrug resistant human HepG2/Dox cells assessed as accumulation in S phase at 1 uM; type: functional, cell-based; how it was run: as §4
[26] = Cell cycle arrest in multidrug resistant human HepG2/Dox cells assessed as accumulation in G0/G1 phase at 50 uM; type: functional, cell-based; how it was run: as §4
HepG2 [27] = experiment: Cell cycle arrest in human HepG2 cells assessed as accumulation in S phase at 0.2 uM; type: functional; how it was run: as §5
HepG2 [28] = experiment: Cell cycle arrest in human HepG2 cells assessed as accumulation in G0/G1 phase at 0.2 uM; type: functional; how it was run: as §5
[29] = Cell cycle arrest in multidrug resistant human HepG2/Dox cells assessed as accumulation in S phase at 10 uM; type: functional, cell-based; how it was run: as §4
HepG2 [30] = experiment: Cell cycle arrest in human HepG2 cells assessed as accumulation in subG1 phase at 0.2 uM; type: functional; how it was run: as §5
[31] = Cell cycle arrest in multidrug resistant human HepG2/Dox cells assessed as accumulation in G2/M phase at 10 uM; type: functional, cell-based; how it was run: as §4
[32] = Cell cycle arrest in multidrug resistant human HepG2/Dox cells assessed as accumulation in subG1 phase at 1 uM; type: functional, cell-based; how it was run: as §4

For CC(=O)O[C@H]1C(=O)[C@@]2(C)[C@H]([C@H](OC(=O)c3ccccc3)[C@]3(O)C[C@H](OC(=O)[C@H](O)[C@@H](NC(=O)c4ccccc4)c4ccccc4)C(C)=C1C3(C)C)[C@]1(OC(C)=O)CO[C@@H]1C[C@@H]2O [PACLITAXEL], which IC50 [1] is on record?
Its IC50 is 1400 nM.

What about the IC50 (HepG2 [2]) of the same compound?
The IC50 was 5.9 nM.

For CC[C@]1(O)C[C@@H]2CN(CCc3c([nH]c4ccccc34)[C@@](C(=O)OC)(c3cc4c(cc3OC)N(C)[C@H]3[C@@](O)(C(=O)OC)[C@H](OC(C)=O)[C@]5(CC)C=CCN6CC[C@]43[C@@H]65)C2)C1 [VINBLASTINE], which IC50 [1] is on record?
Its IC50 is 260 nM.

And the IC50 (HepG2 [2])?
Its IC50 is 0.26 nM.

For CC(=O)O[C@@H]1[C@@H](OC(=O)c2ccccc2)[C@@H]2[C@@]3(C)CC[C@H](O)C[C@@H]3CC[C@]23O[C@@]32CC[C@@H](C(C)=O)[C@@]12C [11ALPHA-O-BENZOYL-12BETA-O-ACETYLTENACIGENIN B], which Ratio IC50 (HepG2/Dox [3]) is on record?
The Ratio IC50 was 13.

What about the Ratio IC50 (HepG2 [4]) of the same compound?
The Ratio IC50 was 1.

What about the Ratio IC50 (HepG2 [5]) of the same compound?
Its Ratio IC50 is 1.2.

What about the Ratio IC50 (HepG2/Dox [6]) of the same compound?
Its Ratio IC50 is 8.1.

What about the Ratio IC50 (HepG2/Dox [7]) of the same compound?
Its Ratio IC50 is 53.1.

What about the Ratio IC50 (HepG2 [8]) of the same compound?
The Ratio IC50 was 1.

And the Ratio IC50 (HepG2/Dox [9])?
The Ratio IC50 was 10.1.

What about the inhibition at 80 µM [10] of the same compound?
Its inhibition at 80 µM is 50%.

What about the inhibition at 80 µM (HepG2 [11]) of the same compound?
The inhibition at 80 µM was 50%.

What about the Ratio IC50 (HepG2/Dox [12]) of the same compound?
The Ratio IC50 was 326.

What about the Ratio IC50 (HepG2/Dox [13]) of the same compound?
Its Ratio IC50 is 15.5.

What about the Ratio IC50 (HepG2/Dox [14]) of the same compound?
Its Ratio IC50 is 42.4.

What about the Ratio IC50 (HepG2 [15]) of the same compound?
The Ratio IC50 was 0.9.

And the Ratio IC50 (HepG2/Dox [16])?
Its Ratio IC50 is 15.6.

What does the source list for COc1cccc2c1C(=O)c1c(O)c3c(c(O)c1C2=O)C[C@@](O)(C(=O)CO)C[C@@H]3O[C@H]1C[C@H](N)[C@H](O)[C@H](C)O1 [DOXORUBICIN]?
Activity [17]: 3.4%; IC50 [1]: 8600 nM; Activity [18]: 51.3%; Activity [19]: 4.9%; Activity [20]: 24.8%; Activity [21]: 33.5%; Activity [22]: 73.4%; Activity (HepG2 [23]): 76.6%; Activity [24]: 5.6%; Activity [25]: 7.7%; IC50 (HepG2 [2]): 170 nM; Activity [26]: 12%; Activity (HepG2 [27]): 8.9%; Activity (HepG2 [28]): 4.9%; Activity [29]: 6.9%; Activity (HepG2 [30]): 0.9%; Activity [31]: 60.8%; Activity [32]: 2.4%

Which IC50 [1] does the source give for COc1ccc(C[C@H](N)C(=O)N[C@H]2[C@@H](O)[C@H](n3cnc4c(N(C)C)ncnc43)O[C@@H]2CO)cc1 [PUROMYCIN] here?
The IC50 was 20200 nM.

What about the IC50 (HepG2 [2]) of the same compound?
Its IC50 is 210 nM.
